# From PubChem BioAssay
# Most compounds without a hit are left out; they make up all but 3.7% or so of the library.
# HCV core dimer: inhibitors of HCV core protein dimerization, primary screen, biochemical, TR-FRET, high-throughput; TR-FRET GST/Flag-core106 dimerization, 1536-well; inhibition, % at 5 µM; hit rate 0.33% among 300,000; AID 1899, 2009;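 active = inhibition above the mean of all tested compounds plus 3 SD, set per screening campaign, cut at about 45% in these data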
#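 System: GST-tagged and Flag-tagged HCV core protein residues 1-106 / Input: core106 proteins, GST 13.5 nM and Flag 17 nM / Buffer or medium: KF-containing HEPES buffer, pH 7.45, DTT, CHAPS, BSA / Probe or stimulus: Eu-anti-GST and XL665-anti-Flag labelled anti-tag antibodies / Schedule: 4 h, 22.5 °C incubation / Technique: TR-FRET 671 and 617 nm emission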
# TAAR1 ag: human TAAR1 agonists, primary screen, Fluo-8 calcium fluorescence, CHO RD-HGA16 cells. vehicle wells 0%, saturating PEA agonist 100%. activation, % at 3 µM. hit rate 0.99% among 360,000;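 active = activation above the mean activation of all test compounds in the run plus 3 SD, cut at about 38% in these data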
# Target sequence (Q96RJ0 whole entry, looked up): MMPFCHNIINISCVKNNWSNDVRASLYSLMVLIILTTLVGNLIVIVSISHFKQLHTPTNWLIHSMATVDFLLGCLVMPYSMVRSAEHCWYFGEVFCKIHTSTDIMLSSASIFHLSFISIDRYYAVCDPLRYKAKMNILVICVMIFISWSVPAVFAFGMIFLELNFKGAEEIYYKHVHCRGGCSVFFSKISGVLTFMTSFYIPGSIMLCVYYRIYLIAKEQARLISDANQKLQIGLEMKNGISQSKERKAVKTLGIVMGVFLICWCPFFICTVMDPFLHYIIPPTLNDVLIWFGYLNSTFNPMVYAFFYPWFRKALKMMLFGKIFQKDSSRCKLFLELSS
#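 System: CHO-derived RD-HGA16 cells with stable Gα16 and human TAAR1 / Times: 17-24 h plating, Fluo-8 75 min 37 °C, 30 min RT / Technique: calcium-sensitive Fluo-8 signal, excitation 470-495, emission 515-575 nm / Measure: % activation relative to PEA EC100 response / Benchmarks: DMSO and PEA EC100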
# TAAR1 antagonist: human TAAR1 antagonists, primary screen, Fluo-8 calcium fluorescence, CHO RD-HGA16 cells; Trace amine-associated receptor 1 (Homo sapiens), Q96RJ0; antagonist; inhibition, % at 3 µM; hit rate 1.5% among 360,000; AID 624466, 2012;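 active = inhibition above a per-plate cutoff, the mean inhibition of test compounds on that plate plus 3 SD, cut at about 49% in these data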;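 note: 0% = DMSO plus EC80 beta-PEA response and 100% = DMSO alone without agonist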
#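 Test system – hTAAR1-expressing CHO RD-HGA16 cells, Gα16-coupled · Also added – β-PEA at EC80 concentration, post-compound challenge · Compound – 3 µM, single point · Incubation – dye loading 75 min at 37 °C, then 30 min room temperature · Measured by – Fluo-8 intracellular calcium dye fluorescence, real-time kinetic reads · Benchmarks – vehicle and agonist controls · Replicates – singlicate, one well per test compound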
# rCAG RNA binder: binders of r(CAG) RNA repeats, primary screen, biochemical, fluorescence; r(CAG) RNA repeat, TO-PRO-1 dye displacement fluorescence; inhibition, % at 3 µM; hit rate 1.3% among 370,000; AID 651821, 2012;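 active = inhibition above the plate cutoff, the mean of all test compounds on that plate plus 3 SD, cut at about 35% in these data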;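 note: 0% = DMSO alone and 100% = 100 µM mitoxantrone as full dye displacement; higher means more dye released from RNA so lower well fluorescence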
# HCV NS3 hel inh: inhibitors of HCV NS3 helicase, primary screen, biochemical, Cy5 molecular beacon fluorescence; NS3 helicase DNA unwinding; Hepatitis C virus NS3 helicase; inhibition, % at 10.9 µM; AID 1800, 2009; hit rate 0.56% among 290,000;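 active = inhibition above the mean of all tested compounds plus 3 SD, set per campaign, cut at about 35% in these data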;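 note: 0% = DMSO wells and 100% = thioflavine S control wells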
#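 Compound dosing – single dose, 10.9 µM nominal final, DMSO 0.8% final · System – NS3 helicase fragment of HCV · Buffer or medium – MOPS pH 6.5, MgCl2, DTT, Tween20, BSA · Signal – Cy5 beacon fluorescence read at start and 1 h · Also added – annealed dual-labelled DNA beacon duplex, ATP-started · Schedule – 1 h at 25 °C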
# TAAR1 ag conf: human TAAR1 agonists, retest of hits, confirmation, Fluo-8 calcium fluorescence, CHO RD-HGA16 cells; AID 651783, 2012; scaled: DMSO 0%, maximal phenethylamine 100%; hit rate 82% among 2,400; activation, % at 3 µM; shares compounds with TAAR1 ag;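 active = activation above a cutoff set at the run's mean compound activation plus 3 SD, cut at about 39% in these data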
# Ga16 nonsel ag: nonselective calcium mobilization agonists, CHO-Ga16 cells, counter-screen for hTAAR1 agonist project, cell-based, fluorescence, CHO-Ga16 parental line. activation, % at 3 µM. hit rate 50% among 2,400. shares compounds with TAAR1 ag. Fluo-8 calcium fluorescence; normalized to maximal ATP response, DMSO zero;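 active = activation above the run cutoff, the mean activation over all tested wells plus 3 SD, cut at about 12% in these data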;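 note: 0% = DMSO wells and 100% = maximal ATP response on the peak over basal ratio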
# TAAR1 desensitize: TAAR1 desensitization by agonist hits, confirmation, counter-screen for TAAR1 agonist project, cell-based, fluorescence, tachyphylaxis; shares compounds with TAAR1 ag; CHO RD-HGA16 hTAAR1, Fluo-8 calcium, beta-PEA response inhibition; inhibition, % at 3 µM; hit rate 46% among 2,400;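 active = inhibition above the run cutoff, the mean inhibition of all test compounds plus 3 SD, cut at about 49% in these data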;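 note: beta-PEA stimulus applied at its EC80; loss of beta-PEA calcium signal after compound pretreatment read as receptor desensitization; 0% = DMSO with beta-PEA at EC80 and 100% = DMSO alone without agonist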
# Ga16 nonsel ant: inhibition of ATP-evoked calcium response in CHO-Ga16 cells, counter-screen for TAAR1 agonist project, cell-based, fluorescence; shares compounds with TAAR1 ag; CHO-Ga16 ATP-induced calcium, Fluo-8 fluorescence; inhibition, % at 3 µM; hit rate 39% among 2,400; AID 651952, 2012;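 active = inhibition above the plate's mean compound inhibition plus 3 SD, computed per plate, cut at about 22% in these data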;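 note: 0% = EC80 ATP with DMSO and 100% = DMSO wells without ATP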
# * hit, by the source's call; · = no result shown.
SMILES,HCV core dimer,TAAR1 ag,TAAR1 antagonist,rCAG RNA binder,HCV NS3 hel inh,TAAR1 ag conf,Ga16 nonsel ag,TAAR1 desensitize,Ga16 nonsel ant
O=C1NC(Cc2ccccc2)c2nc3cc(F)ccc3c(=O)n2-c2cc(Cl)ccc21 (configuration not stated),·,72*,24,2,·,50*,17*,14,12
N=c1c2c(-c3ccccc3)c(-c3ccccc3)n(Cc3ccccc3)c2ncn1CCO,-5,59*,-15,12,-57,49*,20*,15,12
C=CCOc1ccc(/C=C2\SC(=S)N(C(C(=O)O)c3ccccc3)C2=O)cc1 (configuration not stated),·,0,4,12,2,·,·,·,·
O=C1NC[C@H](CCCCN2C[C@H](Cc3ccc(O)cc3)N(CCc3ccccc3)C(=O)C2=O)N(Cc2ccccc2)C1=O,·,2,-9,5,·,·,·,·,·
N#Cc1ccc(/C=C2\CC3(OC(=O)c4ccco4)CCCN2C3)cc1 (configuration not stated),·,·,·,1,·,·,·,·,·
COc1ccc(CC(N)c2csc(Nc3cc(Oc4ccccc4)ncn3)n2)cc1 (configuration not stated),·,56*,35,14,·,58*,32*,52*,42*
COC(=O)N1C[C@H](O)[C@H](O)C[C@@H]1c1ccccc1Br,·,1,8,3,·,·,·,·,·
c1ccc2c3c([nH]c2c1)CCNC3,5,82*,81*,3,-23,103*,0,93*,2
Nc1c(C(=O)N2CCOCC2)cnn1Cc1ccccc1,·,·,·,5,·,·,·,·,·
Cc1ccc(S(=O)(=O)N2[C@@H](c3ccccc3F)C(C(=O)O)=CC[C@H]2c2cccc(C)c2)cc1,13,3,-14,26,·,·,·,·,·
O=C(NCCc1ccc(F)cc1)c1coc(=O)c(Br)c1,-1,68*,35,-2,-9,66*,1,16,8
Cn1cccc1C=NNC(=O)c1cc(-c2ccc(Cl)cc2)n[nH]1,·,·,·,10,·,·,·,·,·
COc1cccc(-c2nc(CS(=O)(=O)CC(=O)N3CCc4ccccc4C3)c(C)o2)c1,4,67*,1,2,4,87*,3,43,9
CCNC(=O)C[C@H]1CC[C@H]2[C@@H](COc3ccc(NC(=O)c4ccc5c(c4)OCO5)cc3C(=O)N2C)O1,·,·,·,3,·,·,·,·,·
O=C1C(Nc2ccc(O)cc2)=C/C(=N/S(=O)(=O)c2cccs2)c2ccccc21,·,4,46,24,-4,·,·,·,·
CC(=O)c1ccc(NC(=S)NC(NC(=O)c2ccco2)C(Cl)(Cl)Cl)cc1 (configuration not stated),8,96*,43,12,5,106*,29*,80*,21
COC(=O)c1ccc(-c2ccco2)n1Cc1cccc(C)c1,-4,16,-1,6,4,·,·,·,·
CCOc1ccc(N(CC(=O)Nc2c(C)n(C)n(-c3ccccc3)c2=O)S(=O)(=O)c2cc(OC)ccc2OC)cc1,·,·,·,8,·,·,·,·,·
Cc1c(CN2CCCC(C)C2)c(O)n(CCO)c(=O)c1C#N (configuration not stated),0,·,·,1,2,·,1,·,8
C1CCC(C(CC2CCCCN2)C2CCCCC2)CC1 (configuration not stated),-13,40*,32,11,-78,58*,35*,24,21*
